Source: ChEMBL document CHEMBL1123189, “4-Aroyl-1,3-dihydro-2H-imidazol-2-ones: a new class of cardiotonic agents. 2. Effect of 4-pyridoyl substituents and related compounds” (1986)

Assays:
Type in all cases: functional, Canis lupus familiaris
Canis familiaris [1] = assay: Compound was tested for inotropic activity by measuring the concentration required to mean blood pressure by 20% in the anesthetized dog after intravenous administration
In short: (§1)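 Anesthetized dogs, one compound per animal, stabilized at least 30 min after surgery. Contractile force from a Walton-Brodie strain gauge arch sutured to the left ventricle, heart rate from lead II EKG, aortic pressure via femoral cannula. Readings at 5- to 10-min intervals before and after iv injection of at least three doses, with return to baseline between doses. Equieffective doses extrapolated from dose-response curves; means with 95% confidence intervals.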

Canis familiaris [2] = assay: Compound was tested for inotropic activity by measuring the concentration required to increase cardiac contractile force by 30% in the anesthetized dog after intravenous administration; in short: as §1
Canis familiaris [3] = assay: Compound was tested for inotropic activity by measuring the concentration required to increase heart rate by 15% in the anesthetized dog after intravenous administration; in short: as §1

Structure (SMILES)	Equieffective dose (Canis familiaris [1])	Equieffective dose (Canis familiaris [2])	Equieffective dose (Canis familiaris [3])
Cc1[nH]c(O)nc1C(=O)c1ccncc1	2.58 mg/kg	0.13 mg/kg	3.37 mg/kg
Cc1[nH]c(O)nc1C(=O)c1cccnc1	>3 mg/kg	0.64 mg/kg	>3 mg/kg
CCc1[nH]c(O)nc1C(=O)c1cc[n+]([O-])cc1	>1 mg/kg	>1 mg/kg	>1 mg/kg
CCc1[nH]c(O)nc1C(=O)c1cccnc1Cl	>3 mg/kg	0.31 mg/kg	>3 mg/kg
Cc1[nH]c(O)nc1C(=O)c1ccccn1	1.91 mg/kg	1.57 mg/kg	3.29 mg/kg
Cc1[nH]c(O)nc1C(=O)c1cccnc1Cl	>10 mg/kg	0.47 mg/kg	5.1 mg/kg
CCc1[nH]c(O)nc1C(=O)c1cccnc1	>3 mg/kg	0.22 mg/kg	>3 mg/kg
CCCc1[nH]c(O)nc1C(=O)c1ccncc1	>3 mg/kg	1.7 mg/kg	3.38 mg/kg
CCc1[nH]c(O)nc1C(=O)c1cnccc1Cl	7.03 mg/kg	0.56 mg/kg	11.8 mg/kg
CCc1[nH]c(O)nc1C(=O)c1ccccn1	>3 mg/kg	0.2 mg/kg	0.83 mg/kg
CCc1[nH]c(=O)[nH]c1C(=O)c1ccncc1 [PIROXIMONE]	1.7 mg/kg	0.07 mg/kg	0.42 mg/kg
